In ChEMBL document CHEMBL1124731, “Synthesis and biological activity of novel quaternary ammonium derivatives of alkylglycerols as potent inhibitors of protein kinase C” (J Med Chem, 1990):

What was measured:
[1] = target: T1, Protein kinase C (PKC) (Homo sapiens) (UniProt O94806+P41743+P17252+P05129+Q05655+P05771+Q05513+Q02156+P24723+Q15139+Q04759); test: Inhibition of Protein Kinase C purified from HL-60 cells; assay type: cell-free
How it was run: (§1)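 Assay at pH 7.5, 25 mM Tris, 10 mM MgCl2, 0.1 mM CaCl2, 40 µg/mL histone, 10 µM ATP with [γ-32P]ATP, 20 µg/mL phosphatidylserine, 2.5 µM OAG. Compound added in ethanol before enzyme; 20 min at 30 °C; TCA-precipitated 32P-histone counted; 0.1% ethanol control; duplicates in three trials, fresh enzyme each.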

[2] = target: T1, Protein kinase C (PKC) (Homo sapiens); test: Retained protein kinase C activity in the presence 2.5 uM compound; assay type: functional; how it was run: as §1
[3] = target: T1, Protein kinase C (PKC) (Homo sapiens); test: Retained protein kinase C activity in the presence of 1.25 uM compound; assay type: functional; how it was run: as §1
[4] = target: T1, Protein kinase C (PKC) (Homo sapiens); test: Retained protein kinase C activity in the presence of 10 uM compound; assay type: functional; how it was run: as §1
[5] = target: T1, Protein kinase C (PKC) (Homo sapiens); test: Retained protein kinase C activity in the presence of 20 uM compound; assay type: functional; how it was run: as §1
[6] = target: T1, Protein kinase C (PKC) (Homo sapiens); test: Retained protein kinase C activity in the presence of 40 uM compound; assay type: functional; how it was run: as §1
[7] = target: T1, Protein kinase C (PKC) (Homo sapiens); test: Retained protein kinase C activity in the presence of 5 uM compound; assay type: functional; how it was run: as §1

SMILES | ID50 [1] | Activity [2] | Activity [3] | Activity [4] | Activity [5] | Activity [6] | Activity [7]
CCCCCCCCCCCCCCCCOCC(COCCO)OC (stereo unspecified) | 28 µM | 86% | 98% | 66% | 53% | 43% | 72%
CCCCCCCCCCCCCCCCSCC(C[N+](C)(C)CCO)OC (stereo unspecified) | 27 µM | 90% | 97% | 60% | 54% | 42% | 73%
CCCCCCCCCCCCCCCCCCSCC(C[N+](C)(C)CCCO)OC (stereo unspecified) | 5 µM | 56% | 75% | 39% | 27% | 23% | 49%
CCCCCCCCCCCCCCCCSCC(C[N+](C)(C)CCCO)OCC (stereo unspecified) | 26 µM | 64% | 78% | 60% | 59% | 37% | 67%
CCCCCCCCCCCCCCCCOCC(COCC[N+](C)(C)C)OC (stereo unspecified) | 31 µM | 91% | 92% | 73% | 57% | 43% | 83%
CCCCCCCCCCCCCCCCSCC(C[N+](C)(C)CCO)OCC (stereo unspecified) | 37 µM | 84% | 92% | 70% | 66% | 47% | 70%
CC1(C)OC[C@@H](C[N+](C)(C)CCO)O1 | > 40 µM | 84% | 88% | 88% | 96% | 87% | 87%
CCCCCCCCCCCCCCCCCC1OCC(C[N+](C)(C)CCCO)O1 (stereo unspecified) | 13 µM | 99% | 99% | 56% | 36% | 12% | 61%
CCCCCCCCCCCCCCCCCCOCC(COP(=O)([O-])OCC[N+](C)(C)C)OC (stereo unspecified) | 12 µM | 93% | 99% | 60% | 40% | 29% | 73%
CCCCCCCCCCCCCCCCSCC(C[N+](C)(C)C)OC (stereo unspecified) | 25 µM | 88% | 112% | 74% | 54% | 29% | 81%
COC(COc1cccc2ccccc12)C[N+](C)(C)CCO (stereo unspecified) | > 40 µM | 99% | 99% | 89% | 87% | 90% | 83%
CCCCCCCCCCCCCCCCOCC(C[N+](C)(C)CCO)OC (stereo unspecified) | 17 µM | 95% | 107% | 64% | 42% | 29% | 87%
CCCCCCCCCCCCCCCCC[C@@H]1OC[C@@H](C[N+](C)(C)CCCO)O1 | 17 µM | 90% | 94% | 56% | 43% | 19% | 70%
